The source made the active and inactive calls. The calls are words filed in the database; no cut-off is given here.
T1: 2-dehydropantoate 2-reductase (Escherichia coli K-12, UniProt P0A9J4)
T1 sequence (P0A9J4 whole entry): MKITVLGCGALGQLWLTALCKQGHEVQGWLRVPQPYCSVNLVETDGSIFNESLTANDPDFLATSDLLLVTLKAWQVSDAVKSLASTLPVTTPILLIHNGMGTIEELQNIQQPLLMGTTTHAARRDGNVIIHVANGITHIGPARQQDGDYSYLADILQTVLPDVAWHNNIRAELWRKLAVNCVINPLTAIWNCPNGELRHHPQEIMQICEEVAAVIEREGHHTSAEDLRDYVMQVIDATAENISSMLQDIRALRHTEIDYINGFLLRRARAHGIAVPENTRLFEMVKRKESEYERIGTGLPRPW

T2: 2-dehydropantoate 2-reductase (Escherichia coli K-12) (UniProt P0A9J4)
T2 sequence (whole entry): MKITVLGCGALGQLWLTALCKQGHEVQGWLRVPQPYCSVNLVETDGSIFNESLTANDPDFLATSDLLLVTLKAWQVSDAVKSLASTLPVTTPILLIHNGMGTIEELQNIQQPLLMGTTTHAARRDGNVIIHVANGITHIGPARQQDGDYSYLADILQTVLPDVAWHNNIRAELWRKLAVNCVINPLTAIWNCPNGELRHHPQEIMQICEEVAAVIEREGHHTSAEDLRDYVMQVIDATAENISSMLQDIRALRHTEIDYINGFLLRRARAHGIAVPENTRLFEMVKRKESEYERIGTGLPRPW

B1: 2-dehydropantoate 2-reductase (Escherichia coli K-12), P0A9J4 (protein)
chain: MKITVLGCGALGQLWLTALCKQGHEVQGWLRVPQPYCSVNLVETDGSIFNESLTANDPDFLATSDLLLVTLKAWQVSDAVKSLASTLPVTTPILLIHNGMGTIEELQNIQQPLLMGTTTHAARRDGNVIIHVANGITHIGPARQQDGDYSYLADILQTVLPDVAWHNNIRAELWRKLAVNCVINPLTAIWNCPNGELRHHPQEIMQICEEVAAVIEREGHHTSAEDLRDYVMQVIDATAENISSMLQDIRALRHTEIDYINGFLLRRARAHGIAVPENTRLFEMVKRKESEYERIGTGLPRPW

Key:
[1] = target: T1, 2-dehydropantoate 2-reductase; assay: Binding affinity to Escherichia coli KPR; format: single protein
Outline: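 Isothermal titration calorimetry with His6-tagged E. coli KPR in 0.1 M HEPES/HCl, pH 7.7, at 27 °C. Data were corrected for heat of dilution and fitted to a single-site binding model. For weak ligands (Kd > 100 µM), stoichiometry was fixed at n = 1, determined from active-site titrations with NADPH or NADP+. Errors are from curve fitting for single runs, or SD across multiple experiments.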

[2] = target: T2, 2-dehydropantoate 2-reductase (Escherichia coli K-12); assay: Inhibition of Escherichia coli KPR at 5 mM
[3] = target: T1, 2-dehydropantoate 2-reductase; assay: Inhibition of Escherichia coli KPR; format: single protein
Outline: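 His6-tagged E. coli KPR assayed at pH 7.5-7.7. It catalyses ketopantoate reduction with NADPH as cofactor. In the screen, ligand was tested at 1 mM with 20 µM NADPH, 1 mM ketopantoate and 2 nM enzyme. Ki was measured with five inhibitor concentrations against six NADPH concentrations, with NADPH as the varied substrate, and data were fitted to competitive or noncompetitive inhibition equations.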

[4] = target: T2, 2-dehydropantoate 2-reductase (Escherichia coli K-12); assay: Inhibition of Escherichia coli KPR at 1 mM
Outline: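 Single-point screen of His6-tagged E. coli KPR activity at pH 7.5-7.7. Ligand was tested at 1 mM with 20 µM NADPH, 1 mM ketopantoate and 2 nM enzyme. The result is reported as percent inhibition.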

[5] = target: T2, 2-dehydropantoate 2-reductase (Escherichia coli K-12); assay: Inhibition of Escherichia coli KPR at 20 mM
[6] = target: T2, 2-dehydropantoate 2-reductase (Escherichia coli K-12); 11 mM
[7] = target: 2-dehydropantoate 2-reductase (Escherichia coli) (UniProt P0A9J4); assay: Inhibition of Escherichia coli KPR

| Molecule | Kd [1] | Ki [3] | other results |
| --- | --- | --- | --- |
| Nc1nc2c(ncn2[C@@H]2O[C@H](COP(=O)(O)OP(=O)(O)O)[C@@H](O)[C@H]2O)c(=O)[nH]1 | 373 µM |  |  |
| NC(=O)c1ccc[n+]([C@@H]2O[C@H](COP(=O)([O-])O)[C@@H](O)[C@H]2O)c1 |  |  | inhibition [2]: 0% |
| O=P(O)(O)O [PHOSPHORIC ACID] |  | 27000 µM |  |
| NC(=O)c1ccc[n+]([C@@H]2O[C@H](COP(=O)([O-])OP(=O)(O)OC[C@H]3O[C@@H](n4cnc5c(N)ncnc54)[C@H](OP(=O)(O)O)[C@@H]3O)[C@@H](O)[C@H]2O)c1 [SODIUM beta-NICOTINAMIDE ADENINE DINUCLEOTIDE PHOSPHATE] | 0.26 µM |  |  |
| Nc1ncnc2c1ncn2[C@@H]1O[C@H](COP(=O)(O)OP(=O)(O)OC[C@H]2OC(O)[C@H](O)[C@@H]2O)[C@@H](O)[C@H]1O (stereo partly drawn) [ADENOSINE DIPHOSPHATE RIBOSE] | 6300 µM |  |  |
| Nc1ncnc2c1ncn2[C@@H]1O[C@H](COP(=O)(O)OP(=O)(O)O)[C@@H](O)[C@H]1O [ADENOSINE DIPHOSPHATE] | 360 µM | 1050 µM | Activity [4]: Active |
| Nc1ncnc2c1ncn2[C@@H]1O[C@H](COP(=O)(O)OP(=O)(O)OCC2OC(O)[C@H](O)[C@@H]2O)[C@@H](O)[C@H]1OP(=O)(O)O (stereo partly drawn) | 61 µM | 200 µM | Activity [4]: Active |
| NC(=O)c1ccc[n+]([C@@H]2O[C@H](COP(=O)([O-])OP(=O)(O)OC[C@H]3O[C@@H](n4cnc5c(N)ncnc54)[C@H](O)[C@@H]3O)[C@@H](O)[C@H]2O)c1 [NADIDE] | 6900 µM |  | inhibition [5]: 10% |
| Nc1ncnc2c1ncn2[C@@H]1O[C@H](COP(=O)(O)O)[C@@H](O)[C@H]1O [ADENOSINE PHOSPHATE] | > 5000 µM | 6300 µM | Activity [4]: Active |
| Nc1ncnc2c1ncn2[C@@H]1O[C@H](COP(=O)(O)O)[C@@H](O)[C@H]1OP(=O)(O)O | 100 µM | 240 µM | Activity [4]: Active |
| NC(=O)c1cccnc1 |  |  | inhibition [6]: 0% |
| NC(=O)C1=CN(C2OC(COP(=O)(O)OP(=O)(O)OC[C@H]3O[C@@H](n4cnc5c(N)ncnc54)[C@H](O)[C@@H]3O)[C@H](O)[C@@H]2O)C=CC1 (stereo partly drawn) | 66 µM |  |  |
| Nc1ncnc2c1ncn2[C@@H]1O[C@H](COP(=O)(O)OP(=O)(O)OCC2OC(O)[C@H](O)[C@@H]2O)[C@@H](O)[C@H]1O (stereo partly drawn) |  |  | inhibition [2]: 0% |
| Nc1nc2c(ncn2[C@@H]2O[C@H](COP(=O)(O)OP(=O)(O)OP(=O)(O)O)[C@@H](O)[C@H]2O)c(=O)[nH]1 [GUANOSINE TRIPHOSPHATE] | 153 µM |  |  |
| Nc1ncnc2c1ncn2[C@@H]1O[C@H](COP(=O)(O)OP(=O)(O)OP(=O)(O)O)[C@@H](O)[C@H]1O [ADENOSINE TRIPHOSPHATE] | 130 µM | 610 µM | Activity [4]: Active |
| NC(=O)c1ccc[n+]([C@@H]2O[C@H](COP(=O)([O-])OP(=O)(O)OC[C@H]3O[C@@H](n4cnc5c(N)ncnc54)[C@H](OP(=O)(O)O)[C@@H]3O)[C@@H](O)[C@H]2O)c1 [NICOTINAMIDE ADENINE DINUCLEOTIDE PHOSPHATE] | 5.8 µM |  |  |
| B1 |  |  | Km [7]: 750 µM |

Source: ChEMBL document CHEMBL1145346, “Probing hot spots at protein-ligand binding sites: a fragment-based approach using biophysical methods” (J Med Chem, 2006)
